Assay [1] has as its system Staphylococcus aureus. As to the kind of experiment: Antimicrobial activity against Staphylococcus aureus ATCC 25923 after 24 hrs by two-fold serial dilution method. It counts as functional. The note with it: ATCC 25923, 24 h.
For assay [2], the system named is Aspergillus flavus. As to the kind of experiment: Ratio of fluconazole MIC to compound MIC for Aspergillus flavus after 24 hrs by two-fold serial dilution method. Type of assay: functional.
The subject of assay [3] is Escherichia coli. As to the kind of experiment: Antimicrobial activity against Escherichia coli DH52 after 24 hrs by two-fold serial dilution method. Type of assay: functional. The note with it: DH52, 24 h.
In assay [4] the test system is Staphylococcus aureus. As to the kind of experiment: Antimicrobial activity against methicillin-resistant Staphylococcus aureus N315 after 24 hrs by two-fold serial dilution method. It counts as functional. The note with it: N315, 24 h.
Assay [5] has as its system Pseudomonas aeruginosa. The assay is described as follows: Antimicrobial activity against Pseudomonas aeruginosa after 24 hrs by two-fold serial dilution method. It counts as functional. The gist of the method:
(§1)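 MIC read by broth microdilution in microdilution plates.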

Assay [6] deals with Shigella dysenteriae. As to the kind of experiment: Antimicrobial activity against Shigella dysenteriae after 24 hrs by two-fold serial dilution method. Type of assay: functional.
The subject of assay [7] is Candida albicans. As to the kind of experiment: Antimicrobial activity against Candida albicans after 24 hrs by two-fold serial dilution method. It counts as functional. The method in brief:
as §1

The subject of assay [8] is Aspergillus flavus. As to the kind of experiment: Antimicrobial activity against Aspergillus flavus after 24 hrs by two-fold serial dilution method. It counts as functional. The method in brief: as §1
In assay [9] the test system is Micrococcus luteus. As to the kind of experiment: Antimicrobial activity against Micrococcus luteus ATCC 4698 after 24 hrs by two-fold serial dilution method. It counts as functional. The note with it: ATCC 4698, 24 h.
Assay [10] can be described thus: Antimicrobial activity against Bacillus proteus after 24 hrs by two-fold serial dilution method. It counts as functional. The method in brief: as §1
The subject of assay [11] is Saccharomyces cerevisiae. The assay is described as follows: Antimicrobial activity against Saccharomyces cerevisiae by two-fold serial dilution method. Type of assay: functional. The gist of the method: as §1
For assay [12], the system named is Bacillus subtilis. The assay is described as follows: Antimicrobial activity against Bacillus subtilis after 24 hrs by two-fold serial dilution method. It counts as functional. The method in brief:
as §1

Assay [13] has as its system Escherichia coli. The assay is described as follows: Ratio of chloromycin MIC to compound MIC for Escherichia coli DH52 after 24 hrs by two-fold serial dilution method. Type of assay: functional.
For assay [14], the system named is DNA. As to the kind of experiment: Competitive binding affinity to calf thymus DNA at 0.25 to 2 x 10^-5 mol/L by UV spectroscopy in presence of neutral red. It counts as nucleic-acid assay. The note with it: Bos taurus.
Assay [15] deals with DNA. The assay is described as follows: Binding affinity to calf thymus DNA by UV-vis spectroscopy. It counts as nucleic-acid assay. The note with it: Bos taurus. The method in brief: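 UV-vis absorption spectra of calf thymus DNA recorded with increasing concentrations of test compound. The DNA band at 260 nm was monitored for changes in intensity and wavelength.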

Structures are written as SMILES. In brackets after ≈: the same amount, converted by molar mass. Activity calls are given as the source filed them. The rule behind the calls is not given here.

By MIC is commonly meant the lowest concentration that inhibits growth of the organism. Low readings indicate greater potency, high ones weaker potency.

For the compound `CCCCCCCCn1cc(CN(Cc2cn(CCCCCCCC)nn2)N2C(=O)c3cccc4c(Br)ccc(c34)C2=O)nn1.Cl.Cl`, the MIC in assay [1] was above 512 µg/mL; in assay [3] it was 512 µg/mL; in assay [4], above 512 µg/mL; in assay [5], 512 µg/mL; in [6], above 512 µg/mL; in [7], above 512 µg/mL. Moreover, the MIC was 16 µg/mL in assay [8]; above 512 µg/mL in [9]; 512 µg/mL in assay [10]; above 512 µg/mL in assay [11]; above 512 µg/mL in assay [12]. In assay [2], the Ratio was 16.

Turning to `Cl.Cl.Cl.Cl.Cl.Cl.O=C1c2cccc3c(Br)ccc(c23)C(=O)N1N(Cc1cn(Cc2ccc(Cl)cc2Cl)nn1)Cc1cn(Cc2ccc(Cl)cc2Cl)nn1`, the MIC in assay [1] was above 512 µg/mL; in assay [3] it was 4 µg/mL; in assay [4], above 512 µg/mL; in [5], above 512 µg/mL; in assay [6] it was above 512 µg/mL; in [7] it was above 512 µg/mL. The minimal inhibitory concentration (MIC) in assay [8] is 32 µg/mL; in [9], 256 µg/mL; in assay [10], above 512 µg/mL; in [11] it was above 512 µg/mL; in [12], above 512 µg/mL. Moreover, the Ratio in assay [13] stood at 2.

In the case of `O=C1c2cccc3c(Br)ccc(c23)C(=O)N1N(Cc1cn(Cc2ccc(Cl)c(Cl)c2)nn1)Cc1cn(Cc2ccc(Cl)c(Cl)c2)nn1`, in assay [14], the result was Active. This compound displayed a K in [15] of 2.34 ×10⁴ L/mol.

Take `Cl.Cl.Cl.Cl.O=C1c2cccc3c(Br)ccc(c23)C(=O)N1N(Cc1cn(Cc2ccccc2Cl)nn1)Cc1cn(Cc2ccccc2Cl)nn1`: the minimal inhibitory concentration (MIC) in [1] is above 512 µg/mL; in [3] it was 4 µg/mL; in [4], 512 µg/mL; in [5], above 512 µg/mL; in assay [6], above 512 µg/mL; in [7] it was 64 µg/mL. In addition, the MIC was above 512 µg/mL in assay [8]; 128 µg/mL in [9]; above 512 µg/mL in [10]; above 512 µg/mL in assay [11]; above 512 µg/mL in assay [12]. The Ratio in [13] turned out to be 2.

In the case of `Cl.Cl.Cl.Cl.O=C1c2cccc3c(Br)ccc(c23)C(=O)N1N(Cc1cn(Cc2cccc(Cl)c2)nn1)Cc1cn(Cc2cccc(Cl)c2)nn1`, the MIC in assay [1] stood at 256 µg/mL; in [3], 2 µg/mL; in assay [4], 256 µg/mL; in [5], 64 µg/mL; in assay [6] it was 512 µg/mL; in assay [7], 16 µg/mL. The MIC in assay [8] was above 512 µg/mL; in [9] it was above 512 µg/mL; in [10], 512 µg/mL; in assay [11], 64 µg/mL; in assay [12], 256 µg/mL. For the same compound, the Ratio in assay [13] was determined as 2.

`O=C1c2cccc3c(Br)ccc(c23)C(=O)N1N(Cc1cn(Cc2ccccc2Cl)nn1)Cc1cn(Cc2ccccc2Cl)nn1`: the MIC is above 512 µg/mL in [1]; 4 µg/mL (≈ 5.69 µM) in assay [3]; 512 µg/mL (≈ 729 µM) in assay [4]; above 512 µg/mL in assay [5]; above 512 µg/mL in [6]; 64 µg/mL (≈ 91.1 µM) in assay [7]. Further, the minimum inhibitory concentration (MIC) in assay [8] was above 512 µg/mL; in assay [9], 128 µg/mL (≈ 182 µM); in assay [10], above 512 µg/mL; in [11], above 512 µg/mL; in [12] it was above 512 µg/mL. The Ratio in assay [13] is listed as 2.

Consider `O=C1c2cccc3c(Br)ccc(c23)C(=O)N1N(Cc1cn(Cc2ccc(Cl)cc2Cl)nn1)Cc1cn(Cc2ccc(Cl)cc2Cl)nn1`, for which the minimum inhibitory concentration (MIC) in assay [1] is above 512 µg/mL; in [3], 8 µg/mL (≈ 10.4 µM); in assay [4], above 512 µg/mL; in assay [5], above 512 µg/mL; in [6], above 512 µg/mL; in assay [7], above 512 µg/mL. Also, the MIC in assay [8] is 32 µg/mL (≈ 41.5 µM); in assay [9] it was 256 µg/mL (≈ 332 µM); in [10] it was above 512 µg/mL; in [11] it was above 512 µg/mL; in assay [12] it was above 512 µg/mL. Also, the Ratio in assay [13] stood at 2.

Take `Cl.Cl.Cl.Cl.O=C1c2cccc3c(Br)ccc(c23)C(=O)N1N(Cc1cn(Cc2ccc(Cl)cc2)nn1)Cc1cn(Cc2ccc(Cl)cc2)nn1`: the MIC in assay [1] was 256 µg/mL; in assay [3], 2 µg/mL; in [4], 512 µg/mL; in assay [5], 512 µg/mL; in [6], 256 µg/mL; in [7] it was above 512 µg/mL. For the same compound, the MIC in assay [8] is 256 µg/mL; in assay [9], 32 µg/mL; in [10], above 512 µg/mL; in assay [11], above 512 µg/mL; in assay [12], 256 µg/mL. In addition, the Ratio in [13] was determined as 2.

`CCCCCCCCn1cc(CN(Cc2cn(CCCCCCCC)nn2)N2C(=O)c3cccc4c(Br)ccc(c34)C2=O)nn1`: the MIC in assay [1] is above 512 µg/mL; in assay [3] it was 512 µg/mL (≈ 756 µM); in assay [4], above 512 µg/mL; in assay [5], 512 µg/mL (≈ 756 µM); in [6], above 512 µg/mL; in assay [7], above 512 µg/mL. Further, the MIC in [8] was 16 µg/mL (≈ 23.6 µM); in [9], above 512 µg/mL; in [10] it was above 512 µg/mL; in assay [11], above 512 µg/mL; in assay [12], above 512 µg/mL. The Ratio in assay [2] is 16.

Regarding `Cl.Cl.Cl.Cl.Cl.Cl.O=C1c2cccc3c(Br)ccc(c23)C(=O)N1N(Cc1cn(Cc2ccc(Cl)c(Cl)c2)nn1)Cc1cn(Cc2ccc(Cl)c(Cl)c2)nn1`, the MIC is 256 µg/mL in assay [1]; 0.5 µg/mL in assay [3]; 256 µg/mL in [4]; 256 µg/mL in assay [5]; above 512 µg/mL in [6]; 256 µg/mL in assay [7]. The MIC in assay [8] was above 512 µg/mL; in assay [9], 512 µg/mL; in [10], 256 µg/mL; in [11], 32 µg/mL; in assay [12] it was 512 µg/mL. The Ratio in [13] was 2.

(Values after ChEMBL document CHEMBL3098102, “1,2,3-Triazole-derived naphthalimides as a novel type of potential antimicrobial agents: synthesis, antimicrobial activity, interaction with calf thymus DNA and human serum albumin” (Bioorg Med Chem Lett, 2014).)
